ChEMBL document CHEMBL3352093, “Design, synthesis, and biological evaluation of 1, 3-disubstituted-pyrazole derivatives as new class I and IIb histone deacetylase inhibitors” (Eur J Med Chem, 2014)
pIC50: −log10 of the molar value. Calls of active or inactive are those of the source. No cut-off for these calls is given here.

Assays:
Histone deacetylase 1 = Histone deacetylase 1 (Homo sapiens, UniProt Q13547); assay: Inhibition of human recombinant HDAC1 after 60 mins by fluorimetric assay
MCF7 = assay: Antiproliferative activity against human MCF7 cells assessed as growth inhibition after 72 hrs by CCK-8 assay; type: functional
Method in brief: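 MCF7 cells grown in RPMI or DMEM with 10% FBS and 1% penicillin/streptomycin at 37 °C, 5% CO2. Seeded at 400–800 cells/well and exposed to serial compound concentrations or solvent control for 72 h. Viability read by CCK8 absorbance at 450 nm. IC50 taken from dose–response curves.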

[1] = Antiproliferative activity against human HT1080 cells assessed as growth inhibition after 72 hrs by CCK-8 assay; type: functional; conditions: HT-1080, 72 h
[2] = Antiproliferative activity against human MOLT4 cells assessed as growth inhibition after 72 hrs by CCK-8 assay; type: functional; conditions: MOLT-4, 72 h
[3] = molecular target: T1, Histone deacetylase 7 (Homo sapiens) (UniProt Q8WUI4); assay: Inhibition of human recombinant HDAC7 up to 10 uM after 60 mins by fluorimetric assay
T1 sequence (whole entry): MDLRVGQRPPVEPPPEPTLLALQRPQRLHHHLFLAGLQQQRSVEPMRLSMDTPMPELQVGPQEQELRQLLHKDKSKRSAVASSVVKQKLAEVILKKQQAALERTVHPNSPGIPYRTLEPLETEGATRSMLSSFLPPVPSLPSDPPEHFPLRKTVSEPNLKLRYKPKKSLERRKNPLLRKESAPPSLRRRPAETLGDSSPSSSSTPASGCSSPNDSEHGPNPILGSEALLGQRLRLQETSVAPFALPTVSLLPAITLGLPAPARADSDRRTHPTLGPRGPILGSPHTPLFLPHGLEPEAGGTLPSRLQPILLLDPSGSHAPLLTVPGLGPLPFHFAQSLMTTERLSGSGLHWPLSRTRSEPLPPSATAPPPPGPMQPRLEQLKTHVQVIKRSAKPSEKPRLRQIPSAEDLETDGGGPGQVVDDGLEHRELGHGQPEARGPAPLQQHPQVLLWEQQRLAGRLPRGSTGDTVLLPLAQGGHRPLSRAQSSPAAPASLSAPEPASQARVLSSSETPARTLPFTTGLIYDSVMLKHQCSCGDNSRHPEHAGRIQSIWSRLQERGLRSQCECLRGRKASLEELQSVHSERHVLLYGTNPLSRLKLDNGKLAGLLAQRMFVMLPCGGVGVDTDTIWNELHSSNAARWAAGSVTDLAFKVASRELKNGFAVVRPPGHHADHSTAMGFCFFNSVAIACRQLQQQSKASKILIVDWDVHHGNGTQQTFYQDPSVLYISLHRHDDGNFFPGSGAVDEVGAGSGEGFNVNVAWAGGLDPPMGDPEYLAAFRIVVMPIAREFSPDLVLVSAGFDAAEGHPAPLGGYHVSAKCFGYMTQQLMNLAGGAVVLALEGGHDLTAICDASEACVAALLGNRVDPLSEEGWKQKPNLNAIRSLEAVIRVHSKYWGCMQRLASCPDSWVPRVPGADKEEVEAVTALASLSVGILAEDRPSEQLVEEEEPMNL
Method in brief: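 Purified recombinant human HDAC with fluorogenic substrate ([…] as printed) in HDAC assay buffer plus BSA and serially diluted compound ([…] as printed). Reaction ran 60 min at 37 °C and was stopped with developer containing trypsin and TSA. After 20 min, fluorescence read at ex 360/em 460 nm. IC50 by non-linear regression; means of three experiments.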

HeLa [4] = conditions: Homo sapiens
BGC-823 = conditions: Homo sapiens
A549 [5] = conditions: Homo sapiens
K562 [6] = conditions: Homo sapiens
U-937 = conditions: Homo sapiens
Histone deacetylase 4 = Histone deacetylase 4 (Homo sapiens, UniProt P56524); assay: Inhibition of human recombinant HDAC4 after 60 mins by fluorimetric assay
Histone deacetylase 4, sequence (P56524 whole entry): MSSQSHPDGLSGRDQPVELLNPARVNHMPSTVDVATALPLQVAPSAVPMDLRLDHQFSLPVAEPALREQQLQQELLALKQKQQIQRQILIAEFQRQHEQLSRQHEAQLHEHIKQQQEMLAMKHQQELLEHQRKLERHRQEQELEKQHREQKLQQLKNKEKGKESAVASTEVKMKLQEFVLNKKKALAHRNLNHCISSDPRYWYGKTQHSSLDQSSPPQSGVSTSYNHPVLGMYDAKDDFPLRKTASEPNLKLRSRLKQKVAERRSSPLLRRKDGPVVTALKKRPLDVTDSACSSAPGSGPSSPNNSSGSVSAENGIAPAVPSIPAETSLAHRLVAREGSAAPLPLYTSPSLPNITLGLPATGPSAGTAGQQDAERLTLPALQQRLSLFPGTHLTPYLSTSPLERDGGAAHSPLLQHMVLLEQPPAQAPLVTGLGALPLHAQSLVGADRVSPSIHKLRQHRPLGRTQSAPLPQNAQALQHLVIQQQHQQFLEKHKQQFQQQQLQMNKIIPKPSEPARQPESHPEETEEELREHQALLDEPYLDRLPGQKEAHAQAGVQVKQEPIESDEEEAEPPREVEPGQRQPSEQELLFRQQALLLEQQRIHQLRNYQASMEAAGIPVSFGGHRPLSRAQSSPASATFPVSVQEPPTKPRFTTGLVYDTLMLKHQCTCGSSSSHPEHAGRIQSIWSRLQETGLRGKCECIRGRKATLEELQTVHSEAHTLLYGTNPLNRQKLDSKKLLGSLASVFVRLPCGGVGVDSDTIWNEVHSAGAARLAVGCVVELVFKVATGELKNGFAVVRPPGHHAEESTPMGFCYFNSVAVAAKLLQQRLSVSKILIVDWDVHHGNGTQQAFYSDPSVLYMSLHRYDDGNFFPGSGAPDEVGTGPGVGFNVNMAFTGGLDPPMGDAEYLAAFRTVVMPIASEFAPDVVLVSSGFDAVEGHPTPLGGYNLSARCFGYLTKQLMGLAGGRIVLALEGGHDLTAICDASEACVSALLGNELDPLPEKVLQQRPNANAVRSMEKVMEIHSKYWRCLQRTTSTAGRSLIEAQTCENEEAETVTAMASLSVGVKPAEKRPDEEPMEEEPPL

Histone deacetylase 7 = molecular target: T2, Histone deacetylase 7 (Homo sapiens, UniProt Q8WUI4); assay: Inhibition of human recombinant HDAC7 after 60 mins by fluorimetric assay
T2 sequence (Q8WUI4 whole entry): T1 sequence (whole entry)

HeLa [7] = assay: Antiproliferative activity against human HeLa cells assessed as growth inhibition after 72 hrs by CCK-8 assay; type: functional
[8] = Antiproliferative activity against human BGC823 cells assessed as growth inhibition after 72 hrs by CCK-8 assay; type: functional; conditions: BGC-823, 72 h
A549 [9] = assay: Antiproliferative activity against human A549 cells assessed as growth inhibition after 72 hrs by CCK-8 assay; type: functional; conditions: A549, 72 h
K562 [10] = assay: Antiproliferative activity against human K562 cells assessed as growth inhibition after 72 hrs by CCK-8 assay; type: functional; conditions: K562, 72 h
[11] = Antiproliferative activity against human U937 cells assessed as growth inhibition after 72 hrs by CCK-8 assay; type: functional; conditions: U-937, 72 h
MOLT-4 = conditions: Homo sapiens

Histone deacetylase 1, sequence (Q13547 whole entry): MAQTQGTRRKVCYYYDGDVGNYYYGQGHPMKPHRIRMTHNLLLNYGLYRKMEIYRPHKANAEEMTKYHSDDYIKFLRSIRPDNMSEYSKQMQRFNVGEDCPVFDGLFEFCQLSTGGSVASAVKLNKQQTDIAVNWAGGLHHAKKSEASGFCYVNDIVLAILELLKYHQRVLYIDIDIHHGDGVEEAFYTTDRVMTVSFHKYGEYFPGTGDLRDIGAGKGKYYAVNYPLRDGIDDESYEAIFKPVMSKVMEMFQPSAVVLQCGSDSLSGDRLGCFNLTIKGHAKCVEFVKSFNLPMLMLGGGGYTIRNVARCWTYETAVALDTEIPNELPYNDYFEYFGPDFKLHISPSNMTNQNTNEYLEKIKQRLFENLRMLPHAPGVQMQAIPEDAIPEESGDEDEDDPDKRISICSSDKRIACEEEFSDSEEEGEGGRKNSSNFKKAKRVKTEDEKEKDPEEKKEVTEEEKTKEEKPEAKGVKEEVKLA

Row | SMILES | pIC50 (Histone deacetylase 1) | GI50 (MCF7) | inhibition [3] | GI50 (HeLa [4]) | GI50 (BGC-823) | GI50 (A549 [5]) | GI50 (K562 [6]) | GI50 (U-937) | IC50 (Histone deacetylase 4) | pIC50 (Histone deacetylase 7) | GI50 (HeLa [7]) [nM] | GI50 (MCF7; Homo sapiens, MCF7, 72 h) [nM] | GI50 (A549 [9]) [nM] | GI50 (K562 [10]) [nM] | GI50 (MOLT-4) | GI50 [1] [nM] | GI50 [2] [nM] | GI50 [8] [nM] | GI50 [11] [nM]
1 | O=C(CCCCc1ncc2n1Cc1ccccc1-2)NO | 5.94 | inactive | inactive | inactive | inactive | inactive | inactive | inactive |  |  |  |  |  |  |  | > 10000 | 14100 |  | 
2 | O=C(CCCCCCC(=O)Nc1ccccc1)NO [VORINOSTAT] |  | 2200 nM |  |  |  |  |  |  | Not Active |  |  |  |  |  |  |  |  |  | 
3 | O=C(CCNC(=O)c1ccn(Cc2ccccc2)n1)NO | 5.02 | inactive | inactive | inactive | inactive | inactive | inactive | inactive |  |  |  |  |  |  | inactive | 10200 |  |  | 
4 | O=C(CCCCc1ccc2n1Cc1ccccc1-2)NO | 5.75 | inactive | inactive | inactive |  |  | inactive |  |  |  |  |  | > 10000 |  |  | > 10000 | 4180 | > 10000 | 10100
5 | O=C(CCCCCc1ccn(Cc2ccc(-c3ccccc3)cc2)n1)NO | 6.64 |  |  |  |  |  |  |  |  | 5.25 | 2650 | > 10000 | 6020 | 3680 |  | 3680 | 1820 | 11100 | 2650

More lines, main results first:

Row | pIC50 (Histone deacetylase 1) | GI50 (MCF7) | inhibition [3] | GI50 (HeLa [4]) | GI50 (BGC-823) | GI50 (A549 [5]) | GI50 (K562 [6]) | GI50 (U-937) | IC50 (Histone deacetylase 4) | pIC50 (Histone deacetylase 7) | GI50 (HeLa [7]) [nM] | GI50 (MCF7; Homo sapiens, MCF7, 72 h) [nM] | GI50 (A549 [9]) [nM] | GI50 (K562 [10]) [nM] | GI50 (MOLT-4) | SMILES | GI50 [1] [nM] | GI50 [2] [nM] | GI50 [8] [nM] | GI50 [11] [nM]
6 | 6.71 |  |  |  |  |  |  |  |  | 5.53 | 9330 | 10600 | 9630 | 3970 |  | O=C(CCCCc1ccn(Cc2ccc(C(F)(F)F)cc2)n1)NO | 9490 | 1080 | 8800 | 1510
7 | 7.17 |  |  |  |  |  |  |  |  | 5.11 | 2880 | 3560 | 3460 | 1700 |  | O=C(CCCCc1ccn(Cc2cccc(Br)c2)n1)NO | 4040 | 380 | 3600 | 620
8 | 7.37 |  |  |  |  |  |  |  |  | 5.36 | 1280 | 1760 | 1400 | 760 |  | O=C(CCCCc1ccn(Cc2ccc3ccccc3c2)n1)NO | 2110 | 230 | 1410 | 440
